# Screens (PubChem)
# A selection: hits, their analogues and other compounds. The true share with any hit is near 3%.
# NRP1-CendR mod: modulators of CendR peptide binding to NRP-1, primary screen, biochemical, fluorescence polarization, uHTS; actives 0.85% (n = 360,000); inhibition, % at 25 µM; Neuropilin-1 (Homo sapiens), O14786; FAM-RPARPAR peptide binding to NRP-1; AID 602438, 2012;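 active = inhibition or corrected inhibition above about 18%, plus a signal ratio from 0.5 to 1.5, limit read from the data, passing the limit was not always enough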
# proKLK7 act: proKLK7 zymogen activators, primary screen, biochemical, fluorescence intensity; purified proKLK7, EDANS-DABCYL substrate fluorescence; 100% is mature enzyme control, 0% vehicle; activation, % at 7 µM; actives 0.9% (n = 370,000); AID 652039, 2013;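 active = activation above the mean of all tested compounds plus 3 SD, computed per campaign excluding outliers beyond control limits, cut at about 13% in these data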
# PLCb3 inh: human PLC-beta3 inhibitors, primary screen, biochemical, fluorescence. actives 0.18% (n = 370,000). 1-phosphatidylinositol 4,5-bisphosphate phosphodiesterase beta-3 (Homo sapiens), Q01970. AID 720704, 2013. inhibition, % at 12.2 µM. Purified PLC-beta3, fluorogenic substrate; in the data active = inhibition above about 11%;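 note: 0% = median of compound wells on plate and 100% = full blocker control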
# Target sequence (Q01970 whole entry, looked up): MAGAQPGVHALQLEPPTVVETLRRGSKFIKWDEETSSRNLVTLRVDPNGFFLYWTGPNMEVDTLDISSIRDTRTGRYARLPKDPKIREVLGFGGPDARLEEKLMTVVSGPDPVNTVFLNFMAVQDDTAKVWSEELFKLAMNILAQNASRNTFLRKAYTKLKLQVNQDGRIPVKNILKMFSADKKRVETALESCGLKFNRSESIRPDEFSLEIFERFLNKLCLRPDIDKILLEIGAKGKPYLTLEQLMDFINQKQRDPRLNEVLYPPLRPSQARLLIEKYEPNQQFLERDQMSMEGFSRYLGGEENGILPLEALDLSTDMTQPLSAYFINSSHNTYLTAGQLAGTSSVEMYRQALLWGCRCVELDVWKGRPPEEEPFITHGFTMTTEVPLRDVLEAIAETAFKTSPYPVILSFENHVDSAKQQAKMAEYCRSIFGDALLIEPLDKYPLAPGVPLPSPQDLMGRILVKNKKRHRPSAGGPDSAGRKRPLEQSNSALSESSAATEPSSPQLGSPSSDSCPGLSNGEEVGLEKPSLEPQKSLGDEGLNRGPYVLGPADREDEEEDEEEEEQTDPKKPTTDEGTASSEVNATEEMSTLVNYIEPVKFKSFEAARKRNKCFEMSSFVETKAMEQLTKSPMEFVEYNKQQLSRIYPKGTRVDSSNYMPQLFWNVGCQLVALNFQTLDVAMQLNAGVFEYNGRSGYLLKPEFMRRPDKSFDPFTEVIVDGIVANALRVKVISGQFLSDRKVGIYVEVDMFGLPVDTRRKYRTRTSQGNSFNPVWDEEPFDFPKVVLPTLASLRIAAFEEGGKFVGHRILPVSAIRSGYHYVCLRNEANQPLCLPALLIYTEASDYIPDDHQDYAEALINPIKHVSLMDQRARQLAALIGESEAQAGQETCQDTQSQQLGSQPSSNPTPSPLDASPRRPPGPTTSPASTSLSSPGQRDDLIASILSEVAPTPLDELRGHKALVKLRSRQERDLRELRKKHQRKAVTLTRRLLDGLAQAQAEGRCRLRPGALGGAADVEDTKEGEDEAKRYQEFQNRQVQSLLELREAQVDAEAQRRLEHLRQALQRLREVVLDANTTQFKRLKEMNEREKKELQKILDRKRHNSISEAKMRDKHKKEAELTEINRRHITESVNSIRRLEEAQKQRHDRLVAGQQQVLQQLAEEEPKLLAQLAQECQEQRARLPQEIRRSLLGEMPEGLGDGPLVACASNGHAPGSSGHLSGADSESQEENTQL
# Tn6 DDE FP: inhibitors of Tn6 peptide binding to fibrin DD(E), primary screen, biochemical, fluorescence polarization, human fibrin, Tn6 probe | Fibrin DD(E) TRITC-Tn6 fluorescence polarization displacement | Fibrinogen beta chain (Homo sapiens), P02675 | actives 0.21% (n = 370,000) | inhibition, % at 8.3 µM;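 active = inhibition above a per-campaign cutoff: mean of compounds within control limits plus 3 SD, cut at about 15% in these data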;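 note: 0% = median of all compound wells on the plate and 100% = blocking peptide control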
# Tn7 DDE FP: inhibitors of Tn7 peptide binding to fibrin DD(E), primary screen, biochemical, fluorescence polarization, human fibrin, Tn7 probe; inhibition, % at 8.3 µM; AID 720508, 2013; FP displacement of FITC-Tn7 peptide from fibrin DD(E); 0% = median of compound wells per plate; Fibrinogen beta chain (Homo sapiens), P02675; actives 0.13% (n = 370,000);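 active = inhibition above the mean of compounds falling within the control limits plus 3 SD of them, cut at about 14% in these data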;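 note: 0% = plate median of compound wells and 100% = 10 µM Aha-Tn7 peptide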
#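 system = human fibrin DD(E) protein | quantity = DD(E) 2 µM final | medium = Tris/NaCl/CaCl2 buffer, pH 7.8 | also added = labelled Tn7 tracer, 0.1 µM | compound dosing = single point at 8.3 µM | timing = compound with protein 10 min, then 3 h after probe, room temperature | signal = FP measurement | benchmarks = Aha-Tn7 high control | repeats = one replicate per compound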
# PLCg1 inh: PLC-gamma1 enzyme inhibitors, primary screen, biochemical, fluorescence, purified enzyme; actives 0.84% (n = 370,000); inhibition, % at 12.2 µM; 1-phosphatidylinositol 4,5-bisphosphate phosphodiesterase gamma-1 (Homo sapiens), P19174; fluorogenic substrate; in the data active = inhibition above about 9.5%
# proKLK7 act conf: proKLK7 zymogen activators, confirmation, biochemical, fluorescence intensity, triplicate; shares compounds with proKLK7 act; purified proKLK7, EDANS-DABCYL substrate fluorescence; scaled: vehicle 0, mature enzyme 100; actives 68% (n = 3,200); AID 686949, 2013; activation, % at 7 µM;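 active = activation, as change over the incubation, above the mean of all tested compounds plus 3 SD, cut at about 13% in these data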
# EDANS interfere: EDANS-DABCYL substrate optical interference, artefact control for kallikrein-7 zymogen activator project, biochemical, fluorescence intensity, high throughput; activation, % at 7 µM; AID 686952, 2013; actives 80% (n = 3,200); shares compounds with proKLK7 act; no enzyme, 4 h; solvent 0%, active enzyme control 100%;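 active = activation above the all-compound mean plus 3 SD, ignoring values outside control-based bounds, cut at about 4.8% in these data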;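 note: value is the 4 h activation minus the activation read at time zero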
# EDANS interf: counter-screen for kallikrein-7 activators: EDANS-DABCYL interference, dose response; shares compounds with proKLK7 act; EDANS-DABCYL peptide fluorescence interference, no enzyme; EC50, µM; actives 20% (n = 250); AID 720493;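 active = compounds that raise the fluorescence signal in this interference counterscreen, with EC50 at or below 10 µM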;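 note: intact quenched peptide substrate alone read at 355 nm excitation and 520 nm emission; signal is fluorescence gain from T0 to T4 after four hours at room temperature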
# The depositor's hits bear a star; i = inactive; / = no result shown; ! = a repeat was not active.
SMILES,NRP1-CendR mod,proKLK7 act,PLCb3 inh,Tn6 DDE FP,Tn7 DDE FP,PLCg1 inh,proKLK7 act conf,EDANS interfere,others
Cc1c(O)ccc2c3c(c(=O)oc12)CCC(C)C3 (stereo unspecified),4.2,39.4*,i,-10.7,-1.4,i,63.0*,83.8*,
COC(=O)[C@]12C[C@H](CC(=O)NCCCN3CCCC3=O)C(=O)N(CCC3=CCCCC3)C1=C[C@H](C(C)C)O[C@@H]2C1CC1,/,-0.2,2.9,6.7,-2.2,0.5,/,/,
c1coc(C2Nc3ccccc3-c3nc4ccccc4n32)c1 (stereo unspecified),-9.6,15.9*,i,-2.5,3.1,i,39.2*,40.0*,
CN(C(=O)CCn1nnc(-c2cccs2)n1)C1CCCCC1,/,-0.3,-1.7,7.6,3.9,0.5,/,/,
CN(C(=O)CCc1ccccc1)c1nnc(-c2ccncc2)s1,12.1,1.3,-5.0,-7.6,2.9,-3.5,/,/,
O=C(C1CC1)C1(C(=O)N2CCOCC2)CC(c2ccccn2)=NO1 (stereo unspecified),/,-0.2,2.2,-0.2,-1.5,4.5,/,/,
O=C(COC(=O)/C=C/c1ccccc1)Nc1ccccc1Br,-9.4,-0.6,1.9,-2.5,1.0,-1.1,/,/,
Cc1cnc(-c2nnc(N(C)C(=O)C3CCCO3)s2)cn1 (stereo unspecified),1.7,74.5*,-97.3,-6.8,-4.6,-77.1,114.0*,108.0*,
CN(C(=O)COC(=O)c1ccccc1NCCO)C1CCS(=O)(=O)C1 (stereo unspecified),9.6,14.0*,i,4.9,6.9,-386.6,39.5*,41.5*,
O=C(OCc1cn(Cc2ccc(C(F)(F)F)cc2)nn1)N1CCOCC1,/,0.1,-3.6,-6.5,2.5,1.6,/,/,
Nc1ncc([N+](=O)[O-])cc1S(=O)(=O)c1ccccc1,8.6,-0.3,1.0,-4.3,5.9,5.5,/,/,
Cc1nc(/C=C\C(=O)O)c2cc(C)oc2n1,7.4,12.6*,-351.4,2.0,-3.5,-289.9,19.9*,22.5*,
O=C1NC(c2ccccc2Cl)Nc2ccccc21 (stereo unspecified),3.5,19.1*,-462.8,-0.4,1.7,-382.6,46.7*,49.8*,
O=C(/C=C/c1ccc(S(=O)(=O)N2CCOCC2)cc1)N1CCCCC1,-9.1,-0.2,-2.0,8.0,-3.5,2.9,/,/,
COc1cccc(Oc2c(C)oc3c(CN4CCCC4)c(O)ccc3c2=O)c1,9.0,75.4*,i,0.7,-4.7,i,73.7*,78.2*,
CCCCn1c(N)c(N(CC(C)C)C(=O)COC(=O)c2ccccc2NCCO)c(=O)[nH]c1=O,-15.6,21.9*,i,2.5,0.9,i,21.1*,26.7*,
CCN(CC)CCNC(=O)c1cc2cc3ccc(OC)cc3nc2o1,8.3,23.9*,i,-4.9,-1.0,i,76.3*,84.2*,
Cc1nc(CSc2ccc(Cl)cc2)cs1,1.5,0.1,8.3,-3.5,-2.1,1.7,/,/,
CCOC(=O)c1cc2c(=O)n3cccc(C)c3nc2n(CC2CCCO2)c1=NC(C)=O (stereo unspecified),7.9,15.0*!,-196.0,-4.6,-6.2,-149.6,6.1,7.0*,
COc1ccc(COc2cc(-c3cccc(OC)c3)nc3ccc(NC(C)=O)cc23)cc1,27.3*,17.9*,i,-0.1,7.2,i,-3.4,-4.1,
COc1ccc(C(=O)C2CCN(c3ncnc4sccc34)CC2)cc1,/,/,-4.2,3.3,2.9,0.5,/,/,
CCOc1ccccc1N=c1oc2cc(O)ccc2cc1C(=O)NCC1CCCO1 (stereo unspecified),-16.8,87.5*,i,-4.7,-5.2,i,12.4,13.7*,
CC(C)(C)OC(=O)NCc1ccccc1/C=C/S(=O)(=O)NCCc1ccccc1,/,0.7,-3.0,2.2,4.2,0.6,/,/,
Cc1ccccc1-n1ncc2c1CC(C)(C)CC2NC(=O)CSc1ccncc1 (stereo unspecified),-1.0,0.3,-4.3,3.4,6.1,-1.6,/,/,
CCn1c(/C=C/c2cc[n+](C)cc2)nc2ccccc21,1.1,56.8*,i,0.8,6.9,i,59.1*,62.2*,
SMILES,NRP1-CendR mod,proKLK7 act,PLCb3 inh,Tn6 DDE FP,Tn7 DDE FP,PLCg1 inh,proKLK7 act conf,EDANS interfere,others
CCOC(=O)Cn1cc(CN2CCS(=O)(=O)N(Cc3ccc(OC)cc3)C(C(=O)OC)C2)nn1 (stereo unspecified),/,0.0,0.0,2.0,-1.1,-0.9,/,/,
CCN1CCN(CCCNC(=O)c2cc3c(=O)oc4ccc(C)cc4c3s2)CC1,15.5,-0.1,-11.7,4.8,-1.0,-4.3,/,/,
O=C(Nc1ccc2nc3ccccc3nc2c1)c1ccccc1,1.4,35.3*,i,-4.0,3.5,i,32.1*,21.4*,EDANS interf=>69.5
CNc1nc(N)c([N+](=O)[O-])c(Nc2ccccc2)n1,/,/,5.1,-0.2,-0.6,1.8,/,/,
c1ccc(-n2c(SCc3cccc4ccccc34)nnc2-c2ccccn2)cc1,/,0.1,-1.7,8.7,-3.1,2.7,/,/,
COc1ccc2cc(C3=CCCCC3)ncc2c1,-4.5,19.4*,i,-2.5,1.0,-351.4,6.8,5.3*,
Nc1nc2ccccc2cc1S(=O)(=O)c1ccccc1,-20.8,12.9*,-333.2,8.1,3.9,-211.7,6.5,10.1*,
Cc1cc2oc(=O)cc(CN3CCCC3)c2cc1C,0.5,0.7,-32.5,4.5,2.2,-23.9,/,/,
CSc1nnc(-c2cccn(Cc3ccccc3)c2=O)o1,-2.7,12.7*,-272.6,10.4,-5.6,-229.9,25.7*,38.1*,
Cc1cc(=O)oc2c3c(cc(OCC(=O)NCCCn4ccnc4)c12)OC(C)(C)CC3,7.0,28.9*,i,12.5,-1.4,i,7.9,-8.0,
CCOC(=O)C1=C(CSc2nc(-c3ccncc3)ccc2C#N)OC(N)=C(C#N)C1c1cccnc1 (stereo unspecified),-14.7,51.3*,i,-7.9,-5.6,-482.3,66.4*,71.7*,
COc1ccc(-c2cc(=O)oc3cc(OC(=O)C4CCCCC4)c(Cl)cc23)cc1,-4.4,63.5*,i,1.2,2.9,i,63.8*,37.3*,EDANS interf=>69.5
CCOc1ccc(C(=O)NCC2CCCO2)cc1OCC (stereo unspecified),-12.3,-0.6,1.9,1.4,-3.2,0.3,/,/,
